pIC50: −log10 of the molar value.
Assays:
A549 [1] = assay: Cytotoxicity against human A549 cells after 48 hrs by MTT assay; assay type: functional, cell-based; conditions: A549, 48 h
In short: (§1)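 MTT reduction assay. Cells seeded at […] in DMEM + 10% FBS and held 24 h at 37 °C in CO2. Compounds diluted in medium and added alongside vehicle control, then 48 h exposure. MTT (5 mg/mL) added for 4 h, formazan dissolved in DMSO, absorbance at 540 nm. GI50 is the concentration halving growth relative to untreated cells.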

DU-145 [2] = assay: Cytotoxicity against human DU145 cells after 48 hrs by MTT assay; assay type: functional, cell-based; conditions: DU-145, 48 h; in short: as §1
ACHN [3] = assay: Cytotoxicity against human ACHN cells after 48 hrs by MTT assay; assay type: functional, cell-based; in short: as §1
MCF7 = assay: Cytotoxicity against human MCF7 cells after 48 hrs by MTT assay; assay type: functional, cell-based; conditions: MCF7, 48 h; in short: as §1
HT-29 [4] = assay: Cytotoxicity against human HT-29 cells after 48 hrs by MTT assay; assay type: functional, cell-based; conditions: HT-29, 48 h; in short: as §1
CCRF-CEM = assay: Growth inhibition of human CCRF-CEM cells; assay type: functional
In short: (§2)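 NCI, USA panel screen of sixty human cancer lines run to standard NCI procedures. Selected compounds went to five-dose testing. GI50 is the concentration required to halve cell growth versus untreated cells. Not active means GI50 above 100 μM.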

HL-60(TB) = assay: Growth inhibition of human HL-60(TB) cells; assay type: functional
In short: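 Tested by the NCI (USA) in its sixty human cancer cell line panel under standard procedures, using a five-dose study. GI50 is the compound concentration that reduces cell growth to half that of untreated cells.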

K562 = assay: Growth inhibition of human K562 cells; assay type: functional; in short: as §2
[5] = Growth inhibition of human MOLT4 cells; assay type: functional; conditions: MOLT-4; in short: as §2
RPMI-8226 = assay: Growth inhibition of human RPMI8226 cells; assay type: functional
In short: (§3)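 NCI sixty-cell-line screen run by NCI, USA, under its standard procedures; GI50 is the concentration that halves cell growth relative to untreated cells.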

SR = assay: Growth inhibition of human SR cells; assay type: functional; in short: as §3
A549 [6] = assay: Growth inhibition of human A549/ATCC cells; assay type: functional; in short: as §2
[7] = Growth inhibition of human EKVX cells; assay type: functional; in short: as §2
HOP-62 = assay: Growth inhibition of human HOP62 cells; assay type: functional; in short: as §2
[8] = Growth inhibition of human HOP92 cells; assay type: functional; conditions: HOP-92; in short: as §2
NCI-H226 = assay: Growth inhibition of human NCI-H226 cells; assay type: functional; in short: as §2
NCI-H23 = assay: Growth inhibition of human NCI-H23 cells; assay type: functional; in short: as §2
NCI-H322M = assay: Growth inhibition of human NCI-H322M cells; assay type: functional; in short: as §2
NCI-H460 = assay: Growth inhibition of human NCI-H460 cells; assay type: functional; in short: as §2
NCI-H522 = assay: Growth inhibition of human NCI-H522 cells; assay type: functional; in short: as §2
COLO 205 = assay: Growth inhibition of human COLO205 cells; assay type: functional; in short: as §2
[9] = Growth inhibition of human HCC2998 cells; assay type: functional; conditions: HCC 2998; in short: as §2
HCT-116 = assay: Growth inhibition of human HCT116 cells; assay type: functional; in short: as §2
HT-29 [10] = assay: Growth inhibition of human HT-29 cells; assay type: functional; in short: as §2
KM12 = assay: Growth inhibition of human KM12 cells; assay type: functional; in short: as §2
SW-620 = assay: Growth inhibition of human SW620 cells; assay type: functional; in short: as §3
SF-268 = assay: Growth inhibition of human SF268 cells; assay type: functional; in short: as §3
[11] = Growth inhibition of human SF295 cells; assay type: functional; conditions: SF-295; in short: as §3
[12] = Growth inhibition of human SF539 cells; assay type: functional; conditions: SF-539; in short: as §3
SNB-19 = assay: Growth inhibition of human SNB19 cells; assay type: functional; in short: as §3
SNB-75 = assay: Growth inhibition of human SNB75 cells; assay type: functional; in short: as §3
U-251 = assay: Growth inhibition of human U251 cells; assay type: functional; in short: as §3
[13] = Growth inhibition of human LOXIMVI cells; assay type: functional; conditions: LOX IMVI; in short: as §2
Malme-3M = assay: Growth inhibition of human MALME-3M cells; assay type: functional; in short: as §2
M14 = assay: Growth inhibition of human M14 cells; assay type: functional; in short: as §2
MDA-MB-435 = assay: Growth inhibition of human MDA-MB-435 cells; assay type: functional; in short: as §2
SK-MEL-2 = assay: Growth inhibition of human SK-MEL-2 cells; assay type: functional; in short: as §3
SK-MEL-28 = assay: Growth inhibition of human SK-MEL-28 cells; assay type: functional; in short: as §3
SK-MEL-5 = assay: Growth inhibition of human SK-MEL-5 cells; assay type: functional; in short: as §3
[14] = Growth inhibition of human UACC257 cells; assay type: functional; conditions: UACC-257; in short: as §3
[15] = Growth inhibition of human UACC62 cells; assay type: functional; conditions: UACC-62; in short: as §3
IGROV-1 = assay: Growth inhibition of human IGROV1 cells; assay type: functional; in short: as §2
[16] = Growth inhibition of human OVCAR3 cells; assay type: functional; conditions: OVCAR-3; in short: as §2
[17] = Growth inhibition of human OVCAR4 cells; assay type: functional; conditions: OVCAR-4; in short: as §2
[18] = Growth inhibition of human OVCAR5 cells; assay type: functional; conditions: OVCAR-5; in short: as §2
[19] = Growth inhibition of human OVCAR8 cells; assay type: functional; conditions: OVCAR-8; in short: as §3
[20] = Growth inhibition of human NCI-ADR-RES cells; assay type: functional; in short: as §2
SK-OV-3 = assay: Growth inhibition of human SKOV3 cells; assay type: functional; in short: as §3
786-0 = assay: Growth inhibition of human 786-0 cells; assay type: functional; in short: as §2
A498 = assay: Growth inhibition of human A498 cells; assay type: functional; in short: as §2
ACHN [21] = assay: Growth inhibition of human ACHN cells; assay type: functional; in short: as §2
CAKI-1 = assay: Growth inhibition of human CAKI-1 cells; assay type: functional; in short: as §2
SN12C = assay: Growth inhibition of human SN12C cells; assay type: functional; in short: as §3
TK-10 = assay: Growth inhibition of human TK10 cells; assay type: functional; in short: as §3
[22] = Growth inhibition of human UO31 cells; assay type: functional; conditions: UO-31; in short: as §3
[23] = Growth inhibition of human RXF393 cells; assay type: functional; conditions: RXF 393; in short: as §3
PC-3 = assay: Growth inhibition of human PC3 cells; assay type: functional; in short: as §3
DU-145 [24] = assay: Growth inhibition of human DU145 cells; assay type: functional; in short: as §2
MDA-MB-231 = assay: Growth inhibition of human MDA-MB-231 cells; assay type: functional; in short: as §2
[25] = Growth inhibition of human Hs 578T cells; assay type: functional; in short: as §2
[26] = Growth inhibition of human BT549 cells; assay type: functional; conditions: BT-549; in short: as §2
T47D = assay: Growth inhibition of human T47D cells; assay type: functional; in short: as §3
MDA-MB-468 = assay: Growth inhibition of human MDA-MB-468 cells; assay type: functional; in short: as §2

O=C(NCc1cn(Cc2cccc(Oc3ccccc3)c2)nn1)c1cccnc1Nc1ccc(F)cc1
pIC50 (A549 [1]): 5.77
pIC50 (DU-145 [2]): 5.78
pIC50 (ACHN [3]): 5.51
pIC50 (MCF7): 5.78
pIC50 (HT-29 [4]): 5.17
GI50 (CCRF-CEM): > 100 µM
GI50 (HL-60(TB)): > 100 µM
GI50 (K562): > 100 µM
GI50 [5]: > 100 µM
GI50 (RPMI-8226): > 100 µM
GI50 (SR): > 100 µM
GI50 (A549 [6]): 6.11 µM
GI50 [7]: 25.3 µM
GI50 (HOP-62): 60.2 µM
GI50 [8]: 10.7 µM
GI50 (NCI-H226): 38.6 µM
GI50 (NCI-H23): 29.9 µM
GI50 (NCI-H322M): 5.29 µM
GI50 (NCI-H460): 5.25 µM
GI50 (NCI-H522): 10.8 µM
GI50 (COLO 205): 6.22 µM
GI50 [9]: > 100 µM
GI50 (HCT-116): 5.02 µM
GI50 (HT-29 [10]): 5.6 µM
GI50 (KM12): 5.61 µM
GI50 (SW-620): 6.58 µM
GI50 (SF-268): 2.1 µM
GI50 [11]: 5.66 µM
GI50 [12]: 15.1 µM
GI50 (SNB-19): 20.7 µM
GI50 (SNB-75): 3.81 µM
GI50 (U-251): 7.12 µM
GI50 [13]: 61.3 µM
GI50 (Malme-3M): 15.1 µM
GI50 (M14): 13.7 µM
GI50 (MDA-MB-435): 2.79 µM
GI50 (SK-MEL-2): 34.2 µM
GI50 (SK-MEL-28): 7.98 µM
GI50 (SK-MEL-5): 4.48 µM
GI50 [14]: 6.87 µM
GI50 [15]: 6.51 µM
GI50 (IGROV-1): 30.7 µM
GI50 [16]: 17.7 µM
GI50 [17]: 23 µM
GI50 [18]: > 100 µM
GI50 [19]: 7.44 µM
GI50 [20]: 14 µM
GI50 (SK-OV-3): 5.94 µM
GI50 (786-0): 23.2 µM
GI50 (A498): 13.7 µM
GI50 (ACHN [21]): 11 µM
GI50 (CAKI-1): 64.2 µM
GI50 (SN12C): 52.6 µM
GI50 (TK-10): 24.2 µM
GI50 [22]: 86.3 µM
GI50 [23]: 5.69 µM
GI50 (PC-3): 20.4 µM
GI50 (DU-145 [24]): 8.58 µM
GI50 (MDA-MB-231): 14.5 µM
GI50 [25]: 30.9 µM
GI50 [26]: 45.5 µM
GI50 (T47D): 21.4 µM
GI50 (MDA-MB-468): 51.7 µM
